Compound activity: PubChem BioAssay, SRMLSC
This is one part of a sample in which hits are shown more often than they occur.
HCT116 bCat-KO: beta-catenin-lacking colon tumor cell growth suppression. viability, % at 10 µM. 140,000 tested, 1.5% active. HCT116 beta-catenin knockout viability, CellTiter-Glo, 60 h; active compounds read low;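 active means viability at or under a set limit, the compound median less 4 SD, cut at about 6% in these data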;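 further: 0% = Hyamine 1622 control at 20 µM and 100% = untreated cell control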
H69AR growth 86K: growth inhibitors of human H69AR lung tumor cells | H69AR lung tumor viability, ATP luminescence, 72 h; active compounds read low | viability, % at 10 µM | 85,000 tested, 6% active;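 active means viability at or below 40%; inactive means viability above 40%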;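 further: multidrug resistant small cell line overexpressing MRP-1 efflux transporter; 100% = mean luminescence of untreated control wells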
Fibroblast inh: blocks proliferation of human lung fibroblasts | 85,000 tested, 1.1% active | viability, % at 10 µM | LL 47 human lung fibroblast viability, ATP luminescence; active compounds read low;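 active means viability at or below 50% in the single dose screen; inactive means viability above 50%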;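 further: compound exposure lasted 72 h before the ATP readout; 100% = median luminescence of untreated cell-only wells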
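test system = LL 47 human lung fibroblasts | amount = 1,150 fibroblasts seeded per well | medium = 15% FBS in IMEM | times = overnight cell rest, 72 h compound treatment at 37 °C | measured by = CellTiter-Glo luminescence measuring cellular ATP | read-out = viability percentage against median untreated-cell control | benchmarks = cell-only wells, no compound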
PTEN del growth: suppresses growth of cells with PTEN deletion. HCT116 PTEN-null viability, CellTiter-Glo, 60 h; active compounds read low. 140,000 tested, 1.2% active. viability, % at 10 µM. AID 827;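 active means viability at or below a set limit, 4 SD under the median of all tested compounds, cut at about 3.7% in these data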;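 further: PTEN knockout HCT116 line with beta catenin targeted HCT116 as companion control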
HUVEC prolif 384: inhibitors of human endothelial cell proliferation; HUVEC proliferation, CellTiter-Glo luminescence, 72 h; active compounds read low; viability, % at 10 µM (by protocol); 86,000 tested, 1.1% active;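 active means viability at or below 30%; inactive means viability above 30%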;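 further: 100% = median luminescence of DMSO-only cell control wells on each plate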
An asterisk follows results filed as active; / = not tested or not shown.

SMILES | HCT116 bCat-KO | H69AR growth 86K | Fibroblast inh | PTEN del growth | HUVEC prolif 384
COc1cc2cc(Oc3ccc4ccc(=O)oc4c3)c(=O)oc2cc1O | 82 | / | / | 90 | /
COc1ccc2c(c1)CCc1c(C(=O)Nc3ccn(Cc4ccc(C)cc4)n3)noc1-2 | 30 | 10* | 93 | 47 | 38
CCOC(=O)c1cc2c(ccn2-c2ccc(F)cc2)n1CC(=O)N1CCN(C(=O)c2ccco2)CC1 | 83 | 22* | 49* | 94 | 52
O=C(/C=C/c1ccc([N+](=O)[O-])cc1)NCc1cccnc1 | 97 | / | / | 81 | /
C/C(=N/NS(=O)(=O)c1ccc(C)cc1)c1ccc(NC(=O)C(F)(F)F)cc1 | 101 | / | / | 95 | /
CCn1cc(C(=O)NCc2ccccc2)c(=O)c2cc(F)c(N3CCN(C(=O)c4ccco4)CC3)cc21 | 58 | 12* | 93 | 44 | 63
COc1ccc(Nc2nc(N3CCCC3)nc3ccccc23)c(OC)c1 | 1.4* | 2.1* | 105 | 1.4* | 32
c1ccc(Nc2nc(N3CCCCC3)nc(N3CCNCC3)n2)cc1 | 1.5* | / | / | 1.4* | /
CC(NC(=O)Cc1ccccc1[N+](=O)[O-])c1ccccc1 (stereo not drawn) | 91 | / | / | 91 | /
Cc1cc(C(=O)N2CCc3ccccc32)n(-c2ccccc2)n1 | 38 | 22* | 89 | 31 | 71
COc1ccc(-c2oc3ccccc3c(=O)c2OC(=O)c2ccc(C)cc2)cc1 | 83 | / | / | 77 | /
CCOC(=O)c1ccccc1Nc1cn(C(C)=O)c2ccccc12 | 10 | 23* | 46* | 15 | 58
Cc1cccn2c(=O)c3cc(C(=O)NCc4ccco4)c(=N)n(CCc4ccccc4)c3nc12 | / | 31* | 59 | / | 56
Cc1c(Cl)cccc1NC(=O)CC1NCCNC1=O (stereo not drawn) | 85 | 92 | 102 | 94 | 102
Cc1c(Cl)cccc1Nc1nc(N)nc(CN2CCc3ccccc3C2)n1 | 64 | 15* | 87 | 53 | 89
Cc1cccc2cc(C(c3nnnn3C(C)(C)C)N3CCN(C(=O)c4ccco4)CC3)c(=O)[nH]c12 (stereo not drawn) | 87 | 86 | 102 | 83 | 102
Cc1ccc(C(NC(=O)N2CCOCC2)=C(Cl)Cl)cc1F | 3.4* | 8.7* | 92 | 1.4* | 103
COc1ccccc1C1CC(c2c(-c3ccccc3)c3cc(Cl)ccc3[nH]c2=O)=NN1S(C)(=O)=O (stereo not drawn) | 2.0* | 8.3* | 94 | 1.9* | 26*
CCc1c(C)c(C#N)c2nc3ccccc3n2c1NCc1ccco1 | 83 | 36* | 92 | 77 | 85
O=C(Oc1ccccc1/C=C\C(=O)c1cc2ccccc2o1)c1cccc(F)c1 | 5.9* | / | / | 1.3* | /
COc1ccc(CNC(=O)C(C#N)c2nc3ccccc3nc2N2CCCC2)cc1 (stereo not drawn) | 58 | 34* | 90 | 55 | 72
COc1ccc(C(=O)N2CCN(C(C)=O)CC2)cc1S(=O)(=O)NCc1ccc(Cl)cc1 | 76 | 97 | 103 | 86 | 97
Cn1c(=O)n(/N=C/c2ccccc2)c2ccccc21 | 81 | / | / | 76 | /
COC(=O)c1sc(NC(=O)CSc2nc3cccnc3n2C2CCCCC2)nc1C | 84 | 20* | 89 | 91 | 56
Cc1ccc(CCNC(=O)C2CCCN(S(=O)(=O)c3cccs3)C2)cc1 (stereo not drawn) | 91 | 89 | 100 | 102 | 92
SMILES | HCT116 bCat-KO | H69AR growth 86K | Fibroblast inh | PTEN del growth | HUVEC prolif 384
O=C(c1ccco1)[C@@H]1[C@@H]2C(=O)N(c3ccc(Br)cc3)C(=O)[C@@H]2C2c3ccccc3C=CN21 (stereo partly drawn) | / | 109 | 102 | / | 98
COc1ccc(CC(=O)O/N=C(\N)Cc2cccc3ccccc23)cc1 | 86 | / | / | 91 | /
O=C(N/N=C/c1ccc([N+](=O)[O-])s1)c1cccc(Br)c1 | 7 | 39* | 2.6* | 4 | 30
c1cnc2c(SCc3ccc(-c4nnco4)cc3)cccc2c1 | 102 | 90 | 101 | 90 | 99
Fc1ccc(Sc2nc(-c3ccccc3)nnc2C(F)(F)F)cc1 | 4.1* | / | / | 2.1* | /
COc1cccc(OCCCOc2ccc([N+](=O)[O-])cc2Cl)c1 | 91 | / | / | 85 | /
CCOc1ccccc1NC(=O)C(=O)/C=C(\O)c1cc(OC)ccc1OC | 77 | 8.4* | 81 | 86 | 71
c1ccc(Cn2ncc3c(NCc4ccco4)ncnc32)cc1 | 79 | 53 | 81 | 79 | 70
COc1ccccc1N1C(=O)N(C(C)=O)C2C1Nc1ccccc1N2C (stereo not drawn) | 83 | 31* | 90 | 93 | 26*
